XiGFP reactiv: activators of inactive X chromosome reactivation, primary screen, imaging, XiGFP fibroblasts, GFP high-content imaging, set 2; XiGFP mouse fibroblasts, % GFP-positive cells imaging, 3 d; cells co-treated with 5-aza-dC sensitizer; scaled so ellipticine positive control = 100%; AID 743238, 2013; activation, % at 7.58 µM; 360,000 tested, 0.055% active;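 active means mean normalized replicate activation at least 10% and every replicate at or above 10%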
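material = 68-5-11 XiGFP fibroblast line | medium = DMEM plus 5-aza-dC sensitizer | schedule = 3 days compound exposure | benchmarks = positive control ellipticine, 6 µM final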
E-sel inducer: E-selectin induction in HUVECs, primary screen, imaging, HUVEC, immunofluorescence imaging, single point | normalized: neutral wells 0, TNF-alpha wells 100 | activation, % at 7.58 µM | 260,000 tested, 0.37% active;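 active means mean E-selectin-positive cell signal at least 10% of the positive control, reached in at least 60% of replicates, without over 20% cell loss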
Target sequence (P16581 whole entry, looked up): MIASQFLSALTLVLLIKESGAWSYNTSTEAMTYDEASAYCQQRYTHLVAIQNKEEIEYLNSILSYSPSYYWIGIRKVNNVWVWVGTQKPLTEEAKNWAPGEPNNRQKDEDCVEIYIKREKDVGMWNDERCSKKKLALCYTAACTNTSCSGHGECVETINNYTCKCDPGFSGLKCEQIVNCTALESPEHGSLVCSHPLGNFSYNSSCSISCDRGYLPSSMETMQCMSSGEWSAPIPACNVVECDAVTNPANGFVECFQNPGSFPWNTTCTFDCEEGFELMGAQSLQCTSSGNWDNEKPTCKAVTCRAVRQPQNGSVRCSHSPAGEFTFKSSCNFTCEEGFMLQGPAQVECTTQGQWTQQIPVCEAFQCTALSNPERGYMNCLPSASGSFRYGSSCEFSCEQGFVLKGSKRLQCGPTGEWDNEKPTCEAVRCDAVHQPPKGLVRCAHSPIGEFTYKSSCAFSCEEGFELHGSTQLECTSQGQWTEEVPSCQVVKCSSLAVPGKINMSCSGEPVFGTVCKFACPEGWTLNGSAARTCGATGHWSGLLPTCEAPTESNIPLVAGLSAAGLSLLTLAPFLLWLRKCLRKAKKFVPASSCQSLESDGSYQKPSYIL
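Read-out basis: % PE-positive cells; Test system: HUVEC primary endothelial cells; Technique: immunofluorescence imaging; Dosing: single-point compound dose.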
F508del corr: F508del CFTR correction, initial screen, CFBE line, single point; CFBE cells, YFP halide quenching; stimulated with forskolin plus potentiator P3; % fluorescence drop versus neutral controls; activity (quench increase), % at 7.58 µM; 350,000 tested, 0.36% active; AID 720511, 2013;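 active means mean added fluorescence quench of at least 8% versus neutral control, with both replicates also reaching 8%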;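 further: cells transiently co-express mutant CFTR-F508del with the halide-sensitive YFP; corrector assay measuring rescue of mutant channel to the surface after 24 h compound exposure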
Each line names hits and unclear results; the compound was inactive in the other large screens. A selection: hits, their analogues and other compounds. The true share with any hit is near 0.61%.

Nc1[nH]c(C(=O)c2ccccc2)c(-c2ccccc2C(F)(F)F)c1C(=O)NCCc1c[nH]c2ccccc12	F508del corr 9.8
C[C@H](CO)N1C[C@H](C)[C@H](CN(C)C(=O)Nc2ccc(C(F)(F)F)cc2)Oc2c(cccc2N(C)C)C1=O	none (no result: E-sel inducer)
COc1ccc(S(=O)(=O)N(C)C[C@@H]2Oc3ccc(NC(=O)Cc4ccccc4)cc3CC(=O)N([C@H](C)CO)C[C@@H]2C)cc1	none
C[C@@H]1CCCCO[C@H](CN(C)C(=O)Nc2ccc3c(c2)OCO3)[C@H](C)CN([C@H](C)CO)C(=O)c2cc(NS(=O)(=O)c3cccs3)ccc2O1	none
CN(C)C(=O)[C@H]1[C@H](CO)[C@H]2Cn3c(ccc(-c4ccccc4)c3=O)[C@H]2N1Cc1ccccc1F	none
c1cncc(CSc2nnc3ccc(-c4cccs4)nn23)c1	none (no result: E-sel inducer)
C[C@@H]1CN([C@H](C)CO)C(=O)c2cccc(NS(=O)(=O)c3cn(C)cn3)c2O[C@H]1CN(C)Cc1ccncc1	none
CC(=O)N1Cc2ccccc2C(C)CC12CCCCC2 (centres undefined)	none
C[C@H]1CN([C@@H](C)CO)C(=O)c2cc(NS(C)(=O)=O)ccc2O[C@@H]1CN(C)Cc1ccc(C(F)(F)F)cc1	none
Nc1[nH]c(C(=O)c2ccccc2)c(-c2ccccc2Br)c1C(=O)NCCc1c[nH]c2ccccc12	none
CCOC(=O)c1c(-c2ccc(OC)cc2)csc1/N=C/C1C(=O)CCCC1=O	E-sel inducer 278
O=C(N/N=C/c1ccc2c(c1)OCO2)c1cccc2ccccc12	none (no result: E-sel inducer)
O=C(N/N=C/c1c(O)ccc2ccccc12)C(=O)N1CCCC1	F508del corr 12.9
CCCCc1nc(Cl)c(CO)n1Cc1ccc(-c2ccccc2-c2nn[nH]n2)cc1	F508del corr 8.1
CCOC(=O)c1nn(-c2ccc3ccccc3c2)cc1O	XiGFP reactiv 17
C[C@H](CO)N1C[C@H](C)[C@@H](CN(C)Cc2ccccc2)Oc2ccc(NC(=O)NC3CCCCC3)cc2CC1=O	none
COc1cccc(-n2nnnc2SCC(=O)NCc2ccc3c(c2)OCO3)c1	none (no result: XiGFP reactiv, E-sel inducer)
COc1cc(OC)cc(C(=O)NC(c2ccccc2)c2ccccc2)c1	none (no result: E-sel inducer)
O=C(Nc1ccc(F)cc1)N[C@@H]1CC[C@H](CCNS(=O)(=O)c2cccc(Cl)c2)O[C@@H]1CO	none
N#CCC(=O)N/N=C/c1cn(Cc2cccc3ccccc23)c2ccccc12	F508del corr 11.0
C[C@@H]1CN([C@@H](C)CO)S(=O)(=O)c2ccc(C#Cc3cccnc3)cc2O[C@@H]1CN(C)C(=O)C1CC1	none
COc1ccccc1CNC(=O)C[C@@H]1C[C@@H]2c3cc(NC(=O)CN(C)C)ccc3O[C@@H]2[C@H](CO)O1	none
N#Cc1ccc(-c2cccs2)nc1SCc1cccnc1	F508del corr 9.0 (no result: E-sel inducer)
CCOCCOC(=O)c1[nH]c2c(c1C)C(=O)CC(c1cccs1)C2 (centres undefined)	none
COc1ccc(CNS(=O)(=O)c2ccc3c(c2)C(C)(C)C(=O)N3C)cc1	E-sel inducer 126.8
COc1cccc(NC(=O)N[C@H]2CC[C@@H](CC(=O)N3CCOCC3)O[C@H]2CO)c1	none
C[C@H]1CN([C@@H](C)CO)C(=O)c2cc(NC(=O)Cn3cnnn3)ccc2O[C@H]1CN(C)S(=O)(=O)c1ccccc1	E-sel inducer 36
C[C@H](CO)N1C[C@H](C)[C@@H](CN(C)S(=O)(=O)c2cccs2)Oc2c(NS(=O)(=O)c3ccc(F)cc3)cccc2C1=O	none
O=C(Cc1ccccc1)N1CC(=O)N2[C@H](CO)[C@@H](c3ccc(-c4ccc(F)cc4)cc3)[C@@H]2C1	none
CCN(CC)CCCNc1nc2ccccc2c2nc(-c3ccncc3)nn12	F508del corr 15.0
COc1ccc(NC(=O)Nc2ccc3c(c2)C(=O)N([C@@H](C)CO)C[C@@H](C)[C@@H](CN(C)S(=O)(=O)c2ccc(F)cc2)O3)cc1	E-sel inducer 37.4
O=C(c1ccc(F)cc1)N1C[C@H]2[C@@H](c3ccccc31)[C@H](CO)N2C(=O)c1ccc(F)cc1	none
O=C(OCc1ccc(Br)cc1)c1cc([N+](=O)[O-])ccc1N1CCOCC1	F508del corr 8.4
CCCNC(=O)N1CC2(CN(CC3CCCCC3)C2)c2c(n(C)c3cc(OC)ccc23)[C@H]1CO	F508del corr 9.3
CN1CCN(CCCNc2nc3ccccc3c3nc(-c4ccccc4)nn23)CC1	none
NC1(C(=O)O)CC1	F508del corr 17.1
Oc1cc(Nc2ccccc2)cc2cccnc12	none
Nc1ccccc1C(=O)N1O[C@@H]2C=C[C@H]1C2	F508del corr 8.6
CCCNS(=O)(=O)c1ccc2c(c1)n(C)c(=O)n2C	none (no result: E-sel inducer)
Fc1ccc(C2=NN(c3ccccc3)C(c3ccco3)C2)cc1 (centres undefined)	none
C[C@H](CO)N1C[C@H](C)[C@H](CN(C)Cc2cccnc2)Oc2cc(C#C[C@@H](C)O)ccc2S1(=O)=O	none
COc1ccc2c3c(n(C)c2c1)[C@@H](CO)N(Cc1ccncc1)CC31CN(C(=O)C2CC2)C1	none
COc1ccc(S(=O)(=O)N(C)C[C@@H]2OCCCC[C@@H](C)Oc3ccc(NC(=O)C4CCCCC4)cc3C(=O)N([C@H](C)CO)C[C@H]2C)cc1	none
NS(=O)(=O)c1cccc(NC(=O)COC(=O)Cc2ccc(S(=O)(=O)N3CCOCC3)s2)c1	XiGFP reactiv 140 (no result: E-sel inducer)
N#C[C@H]1[C@H](c2ccc(C3=CCCCC3)cc2)[C@@H](CO)N1C(=O)NC1CCCCC1	F508del corr 10
Cc1ccc(C(=O)OCC(=O)N2C(C)CCCC2C)cc1S(=O)(=O)N1CCOCC1 (centres undefined)	none
CC(C)CC#Cc1cnc2c(c1)C(=O)N([C@@H](C)CO)C[C@H](C)[C@@H](CN(C)C(=O)CN1CCOCC1)O2	none
O=C1c2cccc(NCCCNCCO)c2C(=O)c2cccc(NCCCNCCO)c21	F508del corr 12.8
CCC(=O)N1C[C@@H](C)[C@@H](OC)CN(C)C(=O)c2ccc(NC(=O)c3cnccn3)cc2OC[C@H]1C	none
COc1ccc2c3c([nH]c2c1)[C@H](CO)N(S(C)(=O)=O)CC31CCN(Cc2cccc(F)c2)CC1	F508del corr 8.3
C[C@H](CO)N1C[C@H](C)[C@H](CN(C)S(=O)(=O)c2cccs2)Oc2ccc(NC(=O)c3ccncc3)cc2CC1=O	none (no result: E-sel inducer)
COc1ccc(NC(=O)C2CCCN2C(=O)Nc2cccc(F)c2)cc1 (centres undefined)	F508del corr 9.7 (no result: XiGFP reactiv)
Cc1cc2oc(=O)cc(-c3ccccc3)c2c(C)c1-c1ccc(O)cc1	F508del corr 9.2 (no result: E-sel inducer)
CCC(=O)N1CC[C@@H]2[C@H]1c1cc(-c3ccc(F)cc3)ccc1N(C)[C@@H]2CO	none
Cc1ccc(CNS(=O)(=O)c2ccc3c(c2)C(C)(C)C(=O)N3C)cc1	none
CC(C)N=C(N)N=C(N)Nc1ccc(Cl)cc1	none
